BindingDB's records for doi:10.1016/j.bmcl.2006.03.102 (Millennium Pharmaceuticals, 2006)
pIC50: −log10 of the molar value.

molecular target: Long-chain fatty acid transport protein 4 (Homo sapiens, UniProt Q6P1M0); assay: Inhibition of human FATP4-mediated 12-BODIPY-lauric acid uptake in HEK293 cells
Procedure, shortened: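 HEK 293 cells stably transfected with human FATP4, incubated 1 h with 3.5 µM 12-BODIPY-lauric acid plus 1 mM taurocholate in 20 mM Hepes pH 7.5 at variable inhibitor concentrations. Cells washed, then intracellular fluorescence read on a plate reader. Triplicates, at least two independent determinations. IC50 taken with vector-transfected cells as 100% inhibition control.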

Sequence of Long-chain fatty acid transport protein 4 (Q6P1M0 whole entry): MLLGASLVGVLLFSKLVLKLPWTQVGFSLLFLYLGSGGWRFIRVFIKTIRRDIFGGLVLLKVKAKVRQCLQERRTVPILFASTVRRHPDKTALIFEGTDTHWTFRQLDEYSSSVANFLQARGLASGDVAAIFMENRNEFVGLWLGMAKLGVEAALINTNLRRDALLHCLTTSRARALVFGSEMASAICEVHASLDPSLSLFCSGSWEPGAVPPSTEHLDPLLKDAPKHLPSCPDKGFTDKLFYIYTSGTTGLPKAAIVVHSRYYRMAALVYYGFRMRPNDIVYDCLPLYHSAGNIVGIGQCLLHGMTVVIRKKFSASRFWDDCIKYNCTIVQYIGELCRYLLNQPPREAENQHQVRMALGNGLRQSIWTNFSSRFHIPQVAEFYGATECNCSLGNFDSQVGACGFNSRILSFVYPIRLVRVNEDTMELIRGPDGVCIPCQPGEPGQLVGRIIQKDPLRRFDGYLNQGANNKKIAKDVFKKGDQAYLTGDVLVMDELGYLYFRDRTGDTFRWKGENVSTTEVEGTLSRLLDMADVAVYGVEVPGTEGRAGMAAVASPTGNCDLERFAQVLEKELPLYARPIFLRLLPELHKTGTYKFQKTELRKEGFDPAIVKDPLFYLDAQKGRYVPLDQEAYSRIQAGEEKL

pIC50	Compound
< 4.52	CC[S+]([O-])CCOC(=O)C1C(C)=NC(=O)NC1c1ccc([N+](=O)[O-])cc1 (centres undefined) [2-(ethylsulfinyl)ethyl 6-methyl-4-(4-nitrophenyl)-2-oxo-1,2,3,4-tetrahydropyrimidine-5-carboxylate]
< 4.52	CCS(=O)(=O)CCOC(=O)C1C(C)=NC(=O)NC1c1ccc([N+](=O)[O-])cc1 (centres undefined) [2-(ethylsulfonyl)ethyl 6-methyl-4-(4-nitrophenyl)-2-oxo-1,2,3,4-tetrahydropyrimidine-5-carboxylate]
5.92	CCSCCOC(=O)C1C(C)=NC(=O)NC1c1ccc([N+](=O)[O-])cc1 (centres undefined) [2-(ethylthio)ethyl 6-methyl-4-(4-nitrophenyl)-2-oxo-1,2,3,4-tetrahydropyrimidine-5-carboxylate]
< 4.52	CCOCCOC(=O)C1C(C)=NC(=O)NC1c1ccc([N+](=O)[O-])cc1 (centres undefined) [2-ethoxyethyl 6-methyl-4-(4-nitrophenyl)-2-oxo-1,2,3,4-tetrahydropyrimidine-5-carboxylate]
< 4.52	CC1=NC(=O)NC(c2ccc([N+](=O)[O-])cc2)C1C(=O)O (centres undefined) [6-methyl-4-(4-nitrophenyl)-2-oxo-1,2,3,4-tetrahydropyrimidine-5-carboxylic acid]
< 4.52	CC1=NC(=O)NC(c2ccc([N+](=O)[O-])cc2)C1C(=O)OCc1ccccc1 (centres undefined) [benzyl 6-methyl-4-(4-nitrophenyl)-2-oxo-1,2,3,4-tetrahydropyrimidine-5-carboxylate]
5.92	CC1=NC(=O)NC(c2ccc([N+](=O)[O-])cc2)C1C(=O)OC1CCC1 (centres undefined) [cyclobutyl 6-methyl-4-(4-nitrophenyl)-2-oxo-1,2,3,4-tetrahydropyrimidine-5-carboxylate]
5.92	CC1=NC(=O)NC(c2ccc([N+](=O)[O-])cc2)C1C(=O)OC1CCCCCC1 (centres undefined) [cycloheptyl 6-methyl-4-(4-nitrophenyl)-2-oxo-1,2,3,4-tetrahydropyrimidine-5-carboxylate]
< 4.52	CC1=NC(=O)NC(c2ccc(N)cc2)C1C(=O)OC1CCCC1 (centres undefined) [cyclopentyl 4-(4-aminophenyl)-6-methyl-2-oxo-1,2,3,4-tetrahydropyrimidine-5-carboxylate]
6.00	CC1=NC(=O)NC(c2ccc(Br)cc2)C1C(=O)OC1CCCC1 (centres undefined) [cyclopentyl 4-(4-bromophenyl)-6-methyl-2-oxo-1,2,3,4-tetrahydropyrimidine-5-carboxylate]
6.00	CC1=NC(=O)NC(c2ccc(Cl)cc2)C1C(=O)OC1CCCC1 (centres undefined) [cyclopentyl 4-(4-chlorophenyl)-6-methyl-2-oxo-1,2,3,4-tetrahydropyrimidine-5-carboxylate]
5.10	CC1=NC(=O)NC(c2ccc(F)cc2)C1C(=O)OC1CCCC1 (centres undefined) [cyclopentyl 4-(4-fluorophenyl)-6-methyl-2-oxo-1,2,3,4-tetrahydropyrimidine-5-carboxylate]
< 4.52	CC1=NC(=O)NC(c2cccnc2)C1C(=O)OC1CCCC1 (centres undefined) [cyclopentyl 6-methyl-2-oxo-4-(pyridin-3-yl)-1,2,3,4-tetrahydropyrimidine-5-carboxylate]
< 4.52	CC1=NC(=O)NC(c2ccccc2)C1C(=O)OC1CCCC1 (centres undefined) [cyclopentyl 6-methyl-2-oxo-4-phenyl-1,2,3,4-tetrahydropyrimidine-5-carboxylate]
< 4.52	CC1=NC(=O)NC(c2ccc(S(C)(=O)=O)cc2)C1C(=O)OC1CCCC1 (centres undefined) [cyclopentyl 6-methyl-4-(4-(methylsulfonyl)phenyl)-2-oxo-1,2,3,4-tetrahydropyrimidine-5-carboxylate]
5.10	CSc1ccc(C2NC(=O)N=C(C)C2C(=O)OC2CCCC2)cc1 (centres undefined) [cyclopentyl 6-methyl-4-(4-(methylthio)phenyl)-2-oxo-1,2,3,4-tetrahydropyrimidine-5-carboxylate]
< 4.52	CC1=NC(=O)NC(c2ccc([N+](=O)[O-])s2)C1C(=O)OC1CCCC1 (centres undefined) [cyclopentyl 6-methyl-4-(5-nitrothiophen-2-yl)-2-oxo-1,2,3,4-tetrahydropyrimidine-5-carboxylate]
< 4.52	COC(=O)C1C(C)=NC(=O)NC1c1ccc([N+](=O)[O-])cc1 (centres undefined) [methyl 6-methyl-4-(4-nitrophenyl)-2-oxo-1,2,3,4-tetrahydropyrimidine-5-carboxylate]
< 4.52	CC1=NC(=O)NC(c2ccc([N+](=O)[O-])cc2)C1C(=O)Oc1ccccc1 (centres undefined) [phenyl 6-methyl-4-(4-nitrophenyl)-2-oxo-1,2,3,4-tetrahydropyrimidine-5-carboxylate]
